These results are taken from ChEMBL document CHEMBL5226372, “Tuaimenals B-H, Merosesquiterpenes from the Irish Deep-Sea Soft Coral Duva florida with Bioactivity against Cervical Cancer Cell Lines” (J Nat Prod, 2023).

Each structure is given as a SMILES string. pEC50: −log10 of the molar value. Activity calls are given as the source filed them. The rule behind the calls is not given here.

Test [1] relates to Ca-Ski. Description: Antiproliferative activity against HPV-positive human Ca-Ski cells assessed as inhibition of cell growth incubated for 48 hrs by WST-1 assay. Format: functional, cell-based. In short, it runs like this:
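CaSki cells were grown in RPMI 1640 with 10% FBS, kept below passage 10, at 37 °C and 5% CO2. They were seeded at 1000–3000 cells/well (about 50% confluence) and treated with 12 serial dilutions from 200 to 2 μM in DMSO (N = 3), with DMSO and 50 μM etoposide controls. After 48 h, 2 h WST-1 was read at 450/600 nm, normalized, and fitted by nonlinear regression.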
(In general: Tetrazolium assays rely on reduction of a dye to a coloured formazan, in cell work by metabolically active cells.)

The test system of test [2] is C-33-A. Description: Antiproliferative activity against HPV-negative human C-33-A cells assessed as inhibition of cell growth incubated for 48 hrs by WST-1 assay. It counts as functional, cell-based. In short, it runs like this:
(§1)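 CaSki cells (RPMI 1640) and C33A cells (DMEM), passage <10, kept at 37 °C in 5% CO2. Cells were seeded at 1000–3000 per well to reach 50% confluency, then treated 48 h with serial dilutions from 200 to 2 μM in DMSO (N = 3). WST-1 was read after 2 h at 450/600 nm. Absorbances were normalized and EC50 came from nonlinear regression.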

For test [3], the system named is Candida. Description: Antifungal activity against Candida. Format: functional, organism-based.
Test [4] concerns Enterococcus faecium. Description: Antibacterial activity against Enterococcus faecium. It counts as functional, organism-based.
Test [5] has as its system Staphylococcus aureus. Put plainly: Antibacterial activity against Staphylococcus aureus. Format: functional, organism-based.
Test [6] has as its system Klebsiella pneumoniae. Put plainly: Antibacterial activity against Klebsiella pneumoniae. It counts as functional, organism-based.
Test [7] concerns Acinetobacter baumannii. Put plainly: Antibacterial activity against Acinetobacter baumannii. Format: functional, organism-based.
For test [8], the system named is Pseudomonas aeruginosa. Description: Antibacterial activity against Pseudomonas aeruginosa. It counts as functional, organism-based.
In test [9] the test system is Enterobacter sp. Description: Antibacterial activity against Enterobacter sp. It counts as functional, organism-based.
Test [10] deals with Mycobacterium tuberculosis. Put plainly: Antibacterial activity against Mycobacterium tuberculosis. Format: functional, organism-based.
The subject of test [11] is Human orthopneumovirus. Description: Antiviral activity against human respiratory syncytial virus. It counts as functional, organism-based.
The nature of test [12]: Selectivity ratio of EC50 for antiproliferative activity against HPV-positive human Ca-Ski cells to EC50 for antiproliferative activity against HPV-negative human C-33-A cells. Format: functional. The essentials: as §1
Test [13] relates to Ca-Ski. Put plainly: Antiproliferative activity against HPV-positive human Ca-Ski cells assessed as inhibition of cell growth at 50 uM incubated for 48 hrs by WST-1 assay. It counts as functional, cell-based.
Test [14] concerns C-33-A. Description: Antiproliferative activity against HPV-negative human C-33-A cells assessed as inhibition of cell growth at 50 uM incubated for 48 hrs by WST-1 assay. It counts as functional, cell-based. In short, it runs like this: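 C33A cells in DMEM, seeded at 1000–3000 per well and exposed to 50 μM etoposide as the positive control alongside a DMSO negative control (N = 3). Proliferation was read by WST-1 after 48 h treatment plus 2 h reagent incubation, at 450/600 nm. End-point absorbances were normalized.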

The term pEC50 denotes the EC50 on a negative log10 scale, so that one unit is a factor of ten. Turning to `CC(C)=CCC/C(C)=C/CCC1(C)C=Cc2c(C=O)c(O)c(C)c(O)c2O1` (stereo not drawn), the pEC50 in test [1] was 4.34; in [2], 4.24. In addition, the result in test [3], in [4], in test [5], in [6], in [7] and in test [8] was inactive. In addition, the result in [9], in test [10] and in [11] was inactive.
Consider `COc1cc(C)c(O)c2c1C=CC(C)(CC/C=C(\C)CCCC(C)(C)O)O2` (stereo not drawn), for which the pEC50 in [1] was 4.39; in test [2] it was 4.42. Further, the outcome in test [3], in [4], in [5], in [6], in [7] and in test [8] was inactive. For the same compound, the outcome in test [9], in [10] and in test [11] was inactive.
Regarding `COc1cc(C)c(O)c2c1C=CC(C)(CC/C=C(\C)CCCC(C)(C)OC(C)=O)O2` (stereo not drawn), the pEC50 was 4.70 in [1] and 7.40 in test [2]. For the same compound, the “Ratio EC50” value in [12] is recorded as 500. Besides, the outcome in test [3], in test [4], in [5], in test [6], in [7] and in test [8] was inactive. Besides, the result in test [9], in [10] and in test [11] was inactive.
As to `CC(C)=CCC/C(C)=C/CC/C(C)=C/Cc1c(O)c(O)c(C)c(O)c1C=O`, the pEC50 in [1] is 4.64; in [2], 4.85. The result in [3], in [4], in test [5], in test [6], in [7] and in [8] was inactive. Moreover, the outcome in test [9], in test [10] and in test [11] was inactive.
With `COc1cc([C@@H]2c3cc4c(cc3[C@@H](O[C@@H]3O[C@@H]5CO[C@@H](C)O[C@H]5[C@H](O)[C@H]3O)[C@H]3COC(=O)[C@H]23)OCO4)cc(OC)c1O`, the result in test [13] and in test [14] was Active.
On to `CC(=O)Oc1cc(C)c(O)c2c1C=CC(C)(CC/C=C(\C)CCC=C(C)C)O2` (stereo not drawn), for which the pEC50 was 4.60 in [1] and 4.85 in test [2]. Also, the result in [3], in test [4], in [5], in [6], in [7] and in [8] was inactive. For the same compound, the outcome in test [9], in [10] and in test [11] was inactive.
